Data reported in publication PMC11044231 (ACS Omega, 2024).
Each block holds one compound with its values, some of them ahead of it.

Assays:
[1] = test system: RAW 264.7 mouse macrophage cell line; format: cell-based; settings: RAW264.7, 24 h, read-out: NO Production Inhibition (IC50)
In short: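 NO production inhibition is measured in RAW 264.7 macrophages, with dexamethasone as positive control and the value given as IC50.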

[2] = test system: MDA-MB-231S triple-negative breast cancer cell line; experiment: MTT antiproliferative assay, MDA-MB-231S; format: cell-based; settings: 48 h, read-out: IC50, antiproliferative effect
In short: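 Antiproliferative test on MDA-MB-231S cells with DMSO as negative (vehicle) control and doxorubicin as positive control. Activity is reported as IC50.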

[3] = TAOC, total antioxidant capacity; settings: read-out: TAOC EC50; concentration that results in an absorbance of 0.500
In short: (§1)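 Cell-free antioxidant assays, with Trolox and ascorbic acid as positive controls. Results are expressed as […] or as Trolox equivalents.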

[4] = HORAC, hydroxyl radical absorbance capacity; settings: trolox equivalent
In short: as §1

[5] = ORAC, oxygen radical absorbance capacity; settings: trolox equivalent
In short: as §1

SMILES: C[C@@H]1C[C@H]2[C@@H]3CCC4=CC(=O)C=C[C@]4(C)[C@@]3(F)[C@@H](O)C[C@]2(C)[C@@]1(O)C(=O)CO [dexametasone, Dexamethasone]
IC50 [1]: 16.1 ± 1.02 µM

IC50 [2]: 0.07 ± 0.01 µM
SMILES: COc1cccc2c1C(=O)c1c(O)c3c(c(O)c1C2=O)C[C@@](O)(C(=O)CO)C[C@@H]3O[C@H]1C[C@H](N)[C@H](O)[C@H](C)O1 [doxorubicin]

EC50 [3]: 244 µM
SMILES: O=C1O[C@H]([C@@H](O)CO)C(O)=C1O [ascorbic acid]

EC50 [3]: 143 µM
SMILES: Cc1c(C)c2c(c(C)c1O)CCC(C)(C(=O)O)O2 (stereo not drawn) [trolox]
HORAC (TE) [4]: 1 TE
ORAC (TE) [5]: 1 TE
